ChEMBL document CHEMBL4130469, “C-Methylated Flavonoid Glycosides from Pentarhizidium orientale Rhizomes and Their Inhibitory Effects on the H1N1 Influenza Virus” (J Nat Prod, 2017)

Key:
[1] = Cytotoxicity against MDCK cells after 2 days by MTT assay; type: cell-based, Canis lupus familiaris; conditions: dog
In short: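 Uninfected MDCK cells seeded at 1 × 10^5 cells/well and grown 24 h. Washed with PBS, then exposed to graded compound concentrations in fresh DMEM, each in triplicate, for 2 days. Viability by MTT (2 mg/mL), 4 h further incubation; CC50.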

[2] = Inhibition of neuraminidase activity in H9N2 A/chicken/Korea/01210/2001 infected in MDCK cells using 4-MU-NANA as substrate pretreated for 30 mins followed by substrate addition measured after 2 hrs by fluorescence assay; type: cell-based, H9N2 subtype; conditions: Influenza A virus, A/chicken/Korea/01210/2001, MDCK
[3] = test system: Influenza A virus; test: Antiviral activity against Influenza A virus (A/PR/8/34 (H1N1)) infected in MDCK cells assessed as reduction in virus-induced cytopathic effect after 3 days by MTT assay; type: functional, organism-based; conditions: A/Puerto Rico/8/1934(H1N1), 72 h
In short: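 MDCK cells grown in DMEM with 10% FBS at 37 °C and 5% CO2, seeded at 1 × 10^5 cells/well, and cultured 24 h. Infected 2 h in DMEM with 0.15 μg/mL trypsin and 5 μg/mL BSA, then given DMEM with 10 μg/mL trypsin and a range of compound concentrations, in triplicate. After 3 days, MTT (2 mg/mL) added for 4 h at 37 °C; formazan dissolved in DMSO, A550 read; EC50.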

[4] = molecular target: Neuraminidase (Influenza A virus (A/Puerto Rico/8/1934(H1N1)), UniProt P03468); test: Inhibition of neuraminidase activity in Influenza A virus (A/PR/8/34 (H1N1)) infected in MDCK cells using 4-MU-NANA as substrate pretreated for 30 mins followed by substrate addition measured after 2 hrs by fluorescence assay; type: cell-based
Sequence of Neuraminidase (Influenza A virus (A/Puerto Rico/8/1934(H1N1)), UniProt P03468) (P03468 whole entry): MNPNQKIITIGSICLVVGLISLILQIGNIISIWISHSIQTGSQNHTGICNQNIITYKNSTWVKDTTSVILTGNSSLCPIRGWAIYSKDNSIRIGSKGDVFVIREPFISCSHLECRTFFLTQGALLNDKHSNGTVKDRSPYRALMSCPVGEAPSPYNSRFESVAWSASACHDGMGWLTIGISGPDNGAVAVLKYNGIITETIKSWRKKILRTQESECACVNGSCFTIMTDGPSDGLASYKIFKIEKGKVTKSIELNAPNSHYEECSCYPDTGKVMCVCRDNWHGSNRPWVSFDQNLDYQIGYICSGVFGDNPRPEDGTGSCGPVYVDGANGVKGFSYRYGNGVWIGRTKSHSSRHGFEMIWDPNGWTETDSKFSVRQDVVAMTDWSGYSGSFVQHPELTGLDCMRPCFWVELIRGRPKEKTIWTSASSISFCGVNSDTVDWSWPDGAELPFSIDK

| SMILES | CC50 at 48 h [1] | IC50 [2] | EC50 [3] | IC50 [4] |
| --- | --- | --- | --- | --- |
| COc1ccc([C@@H]2CC(=O)c3c(O)c(C)c(O)c(C)c3O2)cc1 | > 100 µM | 27.2 µM | 26.9 µM | 25.2 µM |
| CCOC(=O)C1=C[C@@H](OC(CC)CC)[C@H](NC(C)=O)[C@@H](N)C1 [OSELTAMIVIR] |  | 0.0191 µM | 0.6 µM |  |
| COc1cc(O)cc([C@@H]2CC(=O)c3c(O)c(C)c(O)c(C)c3O2)c1 | > 100 µM | 23.1 µM | 21.4 µM | 24.4 µM |
| Cc1c(O)c(C)c2c(c1O)C(=O)C[C@@H](c1ccccc1O)O2 | > 100 µM | 24.1 µM | 22.9 µM | 23.9 µM |
| COc1ccc(O)c([C@@H]2CC(=O)c3c(O)c(C)c(O)c(C)c3O2)c1 | > 100 µM | 24.6 µM | 23 µM | 24.5 µM |
| Cc1c(O)c(C)c2c(c1O)C(=O)C[C@@H](c1ccccc1)O2 [DEMETHOXYMATTEUCINOL] | 77.6 µM | 31.3 µM | 30.7 µM | 30.3 µM |
